Active and inactive are the calls of the source. The calls are words filed in the database; no cut-off is given here.

Series [1] is described as follows: Cmax in BALB/c mouse at 10 mg/kg, po by HPLC analysis. As to conditions: in vivo. Format: ADME, organism-based. More on the design: dose 10 mg/kg, route oral.
Series [2] in a line: Dose normalized AUC (0 to last) in BALB/c mouse at 10 mg/kg, po by HPLC analysis. The format is ADME, organism-based. As to conditions: in vivo.
The species named for series [3] is Homo sapiens. Put plainly: Selectivity ratio of IC50 for PI3Kbeta (unknown origin) using PIP2:3PS peptide as substrate preincubated for 15 mins followed by ATP addition at Km concentration and further incubated for 120 mins by ADP-Glo assay to IC50 for PI3Kalpha (unknown origin) using PIP2:3PS peptide as substrate preincubated for 15 mins followed by ATP addition at Km concentration and further incubated for 150 mins by ADP-Glo assay.

The species named for series [4] is Homo sapiens. Put plainly: Selectivity ratio of IC50 for PI3Kdelta (unknown origin) using PIP2:3PS peptide as substrate preincubated for 15 mins followed by ATP addition at Km concentration and further incubated for 120 mins by ADP-Glo assay to IC50 for PI3Kalpha (unknown origin) using PIP2:3PS peptide as substrate preincubated for 15 mins followed by ATP addition at Km concentration and further incubated for 150 mins by ADP-Glo assay. Background: ADP-Glo first removes unused ATP, then detects ADP through luciferase.

The species entered for series [5] is Homo sapiens. The experiment in a line: Selectivity ratio of IC50 for PI3Kgamma (unknown origin) using PIP2:3PS peptide as substrate preincubated for 15 mins followed by ATP addition at Km concentration and further incubated for 120 mins by ADP-Glo assay to IC50 for PI3Kalpha (unknown origin) using PIP2:3PS peptide as substrate preincubated for 15 mins followed by ATP addition at Km concentration and further incubated for 150 mins by ADP-Glo assay.

In series [6] the target is Phosphatidylinositol 4,5-bisphosphate 3-kinase catalytic subunit alpha isoform (Homo sapiens, UniProt P42336). Put plainly: Inhibition of PI3Kalpha (unknown origin) using PIP2:3PS peptide as substrate preincubated for 15 mins followed by ATP addition at Km concentration and further incubated for 150 mins by ADP-Glo assay.
Series [7] in a line: Inhibition of PI3K in human MCF7 cells assessed as reduction in AKT phosphorylation at residue S473 incubated for 2 hrs followed by insulin addition by ELISA. The format is cell-based. The note with it: MCF7, 2 h. (In general: In an ELISA, binding on a coated surface is turned into a signal by an enzyme label.)
For series [8], the system named is SK-OV-3. Put plainly: Antitumor activity against human SKOV3 cells xenografted in BALB/c nude mouse assessed as tumor growth inhibition at 10 to 100 mg/kg, po via gavage administered once daily and measured after 28 days by caliper method. Format: functional, organism-based. In short, it runs like this: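 SKOV-3 ovarian carcinoma subcutaneous xenografts in mice. Oral gavage once daily for 28 days at 10, 30 and 100 mg kg–1 day–1. Read-out is tumor growth inhibition.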

A short description of series [9]: Clearance in BALB/c mouse at 1 mg/kg, […] by HPLC analysis. Format: ADME, organism-based. The note with it: in vivo.
Series [10] is described as follows: Oral bioavailability in BALB/c mouse at 10 mg/kg by HPLC analysis. The format is ADME, organism-based. The note with it: in vivo.
Series [11] deals with BT-474. The experiment in a line: Antitumor activity against PI3KCA mutant human BT474 cells xenografted in BALB/c nude mouse assessed as tumor growth inhibition at 30 mg/kg, po administered once daily and measured after 30 days by caliper method relative to control. The format is functional. The note with it: BT-474, po, 720 h, read-out: TGI. A general note: Xenograft models place foreign cells or tissue in a host animal.

In series [12] the test system is BT-474. The experiment in a line: Antitumor activity against PI3KCA mutant human BT474 cells xenografted in BALB/c nude mouse assessed as tumor growth inhibition at 30 mg/kg, po administered once daily for 21 days by caliper method relative to control. As to conditions: BT-474, po, 504 h, read-out: TGI. The format is functional. In short, it runs like this:
(§1)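 BT-474 (PIK3CA mutant human breast ductal carcinoma) subcutaneous xenografts in Balb/c nude mice. Oral dosing once daily for 21 days. Vehicle 0.5% MC + 0.2% Tween 80. Read-out is tumor growth inhibition.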

Series [13] deals with BT-474. Put plainly: Antitumor activity against PI3KCA mutant human BT474 cells xenografted in BALB/c nude mouse assessed as tumor growth inhibition at 10 to 20 mg/kg, po administered once daily for 21 days by caliper method. Format: functional, organism-based. In short, it runs like this: as §1
A short description of series [14]: Toxicity in BALB/c nude mouse xenografted with PI3KCA mutant human BT474 cells at 30 mg/kg, po administered once daily. The format is organism-based, BT-474. As to conditions: in vivo. In a few lines:
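Balb/c nude mice bearing BT-474 subcutaneous xenografts. Oral dosing at 30 mg/kg once daily.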

Sequence of Phosphatidylinositol 4,5-bisphosphate 3-kinase catalytic subunit alpha isoform (P42336 whole entry, canonical isoform): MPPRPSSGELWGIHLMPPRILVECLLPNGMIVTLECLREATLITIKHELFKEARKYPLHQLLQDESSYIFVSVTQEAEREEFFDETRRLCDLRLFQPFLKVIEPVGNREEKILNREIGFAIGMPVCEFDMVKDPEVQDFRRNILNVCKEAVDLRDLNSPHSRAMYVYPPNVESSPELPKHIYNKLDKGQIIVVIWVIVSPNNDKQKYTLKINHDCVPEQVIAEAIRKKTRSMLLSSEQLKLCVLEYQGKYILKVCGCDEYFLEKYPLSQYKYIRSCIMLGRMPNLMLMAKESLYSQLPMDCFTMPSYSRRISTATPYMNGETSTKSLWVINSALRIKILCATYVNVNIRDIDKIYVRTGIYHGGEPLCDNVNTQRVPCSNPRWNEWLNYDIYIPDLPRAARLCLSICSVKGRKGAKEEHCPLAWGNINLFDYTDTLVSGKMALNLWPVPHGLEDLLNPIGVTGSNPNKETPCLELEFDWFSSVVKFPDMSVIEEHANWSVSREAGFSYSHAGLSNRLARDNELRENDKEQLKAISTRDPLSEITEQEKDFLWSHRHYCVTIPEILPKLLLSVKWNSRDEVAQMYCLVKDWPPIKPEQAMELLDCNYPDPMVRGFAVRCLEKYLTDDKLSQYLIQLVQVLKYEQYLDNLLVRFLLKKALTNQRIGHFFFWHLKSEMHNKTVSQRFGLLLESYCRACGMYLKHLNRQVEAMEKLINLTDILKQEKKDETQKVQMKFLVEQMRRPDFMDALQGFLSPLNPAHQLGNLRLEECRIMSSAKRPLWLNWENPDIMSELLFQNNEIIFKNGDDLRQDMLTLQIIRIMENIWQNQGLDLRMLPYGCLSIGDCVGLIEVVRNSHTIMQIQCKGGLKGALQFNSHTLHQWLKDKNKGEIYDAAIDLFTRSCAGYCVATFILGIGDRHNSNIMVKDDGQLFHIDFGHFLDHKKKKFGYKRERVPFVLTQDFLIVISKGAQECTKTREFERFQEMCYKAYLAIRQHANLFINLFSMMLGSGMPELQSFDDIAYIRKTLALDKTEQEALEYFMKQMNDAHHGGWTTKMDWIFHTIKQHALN

The Cmax is the peak of the concentration-time curve. The term IC50 denotes the midpoint of a concentration-inhibition curve. As for `COCCNC(=O)[C@H](C)Cn1cnc2ccc(-c3cnc(OC)c(NS(=O)(=O)c4ccc(F)cc4Cl)c3)cc2c1=O`, the Cmax in [1] worked out at 9.13 µM. Moreover, in series [2], the AUClast/dose was 723 nM.hr/(mg/kg). Moreover, the results for the Ratio IC50 in series [3], in series [4] and in series [5] were 229, 6.06 and 9.22, respectively. Further, the IC50 in [6] worked out at 4.9 nM; in [7], 72 nM.
The term CL/F denotes clearance divided by bioavailability, as obtained after extravascular dosing. Broadly, the bioavailability is dose-corrected exposure relative to a reference, in per cent. With `COc1ncc(-c2ccc3ncn(C[C@@H](C)C(N)=O)c(=O)c3c2)cc1NS(=O)(=O)c1ccc(F)cc1Cl`, the TGI entry in [8] is “inactive”. The molecule also showed a Cmax in series [1] of 4.45 µM. The AUClast/dose in series [2] was 1631 nM.hr/(mg/kg). Further, the figures for the Ratio IC50 in series [3], in [4] and in [5] were 83.2, 5.03 and 7.38, respectively. The molecule further gave an apparent clearance (CL/F) in [9] of 9.8 mL/min/kg. Also, the values for the 50% inhibitory concentration (IC50) in [6] and in series [7] were 2 nM and 17.1 nM, respectively. The molecule also came in with a bioavailability in series [10] of 56.2%.
Take `Cc1nc(NC(=O)N2CCC[C@H]2C(N)=O)sc1-c1ccnc(C(C)(C)C(F)(F)F)c1` [ALPELISIB]: in series [11], the inhibition in vivo at 30 mg/kg came to 80.2%.
As to `COc1ncc(-c2ccc3ncn(C[C@@H](C)C(=O)NC4CCC4)c(=O)c3c2)cc1NS(=O)(=O)c1ccc(F)cc1Cl`, the highest concentration (Cmax) in [1] came to 4.73 µM. In addition, in [2], the AUClast/dose amounted to 302 nM·h. Moreover, the Ratio IC50 was found to be 186 in series [3], 2.12 in series [4] and 3.27 in [5]. In addition, the IC50 in [6] was 8.4 nM; in series [7] it was 80.4 nM.
The molecule `CNC(=O)[C@H](C)Cn1cnc2ccc(-c3cnc(OC)c(NS(=O)(=O)c4cccc(C(F)(F)F)c4)c3)cc2c1=O` registered a maximum concentration (Cmax) in series [1] of 24.7 µM. For the same molecule, the AUClast/dose in [2] turned out to be 2020 nM·h. The Ratio IC50 in series [3] was 155; in [4] it was 5.79; in series [5], 10.4. This molecule returned a CL/F in series [9] of 9 mL/min/kg. Besides, the IC50 in [6] stood at 4.4 nM; in series [7], 87.1 nM. The bioavailability in [10] was determined as 9%. Besides, in [12], the inhibition in vivo at 30 mg/kg stood at 41.1%.
For the molecule `CNC(=O)[C@H](C)Cn1cnc2ccc(-c3cnc(OC)c(NS(=O)(=O)c4cccc(Cl)c4Cl)c3)cc2c1=O`, the Cmax in [1] amounted to 24 µM. The AUClast/dose in series [2] was 5700 nM·h. Further, the TGI entry in [13] is “inactive”. The Activity result in [14] is given as “Toxic”. In addition, the Ratio IC50 in series [3] came out at 175; in series [4] it was 11.6; in [5], 8.87. For the same molecule, the IC50 in series [6] was 1.1 nM; in series [7], 0.45 nM.
On to `CNC(=O)[C@H](C)Cn1cnc2ccc(-c3cnc(OC)c(NS(=O)(=O)c4ccc(F)cc4)c3)cc2c1=O`, for which, in series [1], the highest concentration (Cmax) worked out at 5 µM. Besides, the AUClast/dose in series [2] is 1370 nM·h. Also, the results for the Ratio IC50 in series [3], in series [4] and in series [5] were 106, 9.16 and 12.3, respectively. Also, the half-maximal inhibitory concentration (IC50) in series [6] came out at 3.4 nM; in series [7] it was 19 nM.
For the molecule `COc1ncc(-c2ccc3ncc(NC(=O)N4CCC[C@H]4C(N)=O)c(=O)n3c2)cc1NS(=O)(=O)c1ccc(F)cc1Cl`, the Ratio IC50 in series [3] was found to be 130; in series [4], 3.4; in series [5] it was 7.4. Also, the IC50 in series [6] worked out at 0.5 nM; in [7], 188 nM.
With `CNC(=O)[C@H](C)Cn1cnc2ccc(-c3cnc(OC)c(NS(=O)(=O)c4ccc(Cl)cc4Cl)c3)cc2c1=O`, the highest concentration (Cmax) in [1] stood at 37 µM. Also, the AUClast/dose in series [2] was 6260 nM·h. Besides, the TGI entry in series [13] was “inactive”. For the same molecule, the Activity entry in series [14] was “Toxic”. Besides, the Ratio IC50 in [3] amounted to 131; in series [4] it was 5.38; in series [5], 10.8. The IC50 in series [6] came to 2.1 nM; in series [7], 13.4 nM.
`COc1ncc(-c2ccc3ncn(C[C@@H](C)C(=O)NCC(C)C)c(=O)c3c2)cc1NS(=O)(=O)c1ccc(F)cc1Cl`: the Ratio IC50 in [3] worked out at 424; in series [4], 3.03; in series [5] it was 6.38. Further, the IC50 worked out at 8 nM in [6] and 81.1 nM in [7].
